Compounds with a hit are over-represented: about 2.5% of the library has one in this group of screens.
SENP7 inh = inhibitors of human SENP7 protease; inhibition, % at 5 µM; AID 434973; Q9BQF6; 330,000 compounds, 1.5% hits; recombinant SENP7, Z-RLRGG-aminoluciferin luminescence, 40 min;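 active means inhibition above about 50% at the single test dose, limit read from the data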;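 further: plate controls were DMSO with enzyme for no effect and no enzyme buffer wells for full effect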
SENP8 block-1 = SENP8 (human) protease inhibition; recombinant SENP8, Nedd8 substrate fluorescence; Q96LD8; inhibition, % at 20 µM; AID 602440; 360,000 compounds, 0.64% hits; in the data active means inhibition mostly above about 40%, no sharp cut-off; inactive means mostly below about 27%
SENP8 block-2 = SENP8 protease inhibition | Q96LD8 | purified SENP8, Z-RLRGG-aminoluciferin cleavage, luminescence | inhibition, % at 10 µM | 330,000 compounds, 1.2% hits | AID 2540; in the data active means inhibition above about 50%
SENP6 inh = blocks the human protease SENP6. Q9GZR1. Recombinant SENP6 catalytic domain, aminoluciferin luminescence. inhibition, % at 10 µM. 330,000 compounds, 1.8% hits. AID 2599;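 active means inhibition above about 50% at the single tested dose, limit read from the data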;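 further: plate controls were DMSO wells with enzyme for no effect and DMSO wells lacking enzyme for full effect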
Target sequence (Q9GZR1 628-1112 limits assumed): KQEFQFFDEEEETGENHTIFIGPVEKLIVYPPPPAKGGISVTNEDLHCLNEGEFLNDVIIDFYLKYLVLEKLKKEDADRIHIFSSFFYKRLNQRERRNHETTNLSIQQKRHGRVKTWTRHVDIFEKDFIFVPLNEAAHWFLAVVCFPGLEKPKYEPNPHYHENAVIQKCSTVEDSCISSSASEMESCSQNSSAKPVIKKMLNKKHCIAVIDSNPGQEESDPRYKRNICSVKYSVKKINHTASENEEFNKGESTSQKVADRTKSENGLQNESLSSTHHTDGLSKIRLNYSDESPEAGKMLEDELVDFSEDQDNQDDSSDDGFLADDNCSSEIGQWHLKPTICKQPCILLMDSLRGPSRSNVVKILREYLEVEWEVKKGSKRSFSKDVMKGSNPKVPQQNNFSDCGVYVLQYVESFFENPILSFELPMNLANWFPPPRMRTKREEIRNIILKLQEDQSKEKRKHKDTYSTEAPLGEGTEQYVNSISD
SENP1 inh = blocks the human SENP1 SUMO protease catalytic domain; 360,000 compounds, 0.21% hits; AID 624204; recombinant SENP1 catalytic domain, CyPet-SUMO1-YPet FRET cleavage; inhibition, % at 10 µM;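 active means inhibition at least 30% at 10 µM, raw YFP signal under a set limit, fluorescence ratio 0.5 to 1.5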;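 further: 0% = enzyme with DMSO and 100% = no enzyme wells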
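Compound: 10 µM single point, 0.5% DMSO; Test system: hSENP1 catalytic domain, recombinant; Timing: 50 min reaction at room temperature; Technique: FRET, CFP and YFP emission; Control set: no-enzyme wells low, DMSO-plus-enzyme wells high control.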
SENP8 conf = human SENP8 inhibition, confirmed; shares compounds with SENP7 inh; Recombinant SENP8, Z-RLRGG-aminoluciferin luminescence, 60 min; inhibition, % at 12.5 µM; 6,200 compounds, 40% hits; AID 488912;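 active means mean inhibition across replicates above about 50%, limit read from the data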
SENP6 conf = confirmation of human SENP6 protease inhibitors; shares compounds with SENP7 inh; recombinant SENP6, Z-RLRGG-aminoluciferin luminescence; 6,200 compounds, 58% hits; AID 488915; inhibition, % at 12.5 µM
SENP7 conf = human SENP7 inhibition, confirmed; shares compounds with SENP7 inh; recombinant SENP7, Z-RLRGG-aminoluciferin luminescence, 40 min; inhibition, % at 12.5 µM; 6,200 compounds, 69% hits; AID 488917
Casp3 SENP sel = inhibits human caspase-3 in SENP selectivity test; shares compounds with SENP7 inh; purified caspase-3, Z-DEVD-aminoluciferin luminescence, 60 min; inhibition, % at 12.5 µM; 6,200 compounds, 60% hits;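 active means mean inhibition above about 50%, limit read from the data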;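 further: plate controls were enzyme with DMSO for no effect and wells without caspase-3 for full effect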
Luc interf = interferes with luciferase luminescence in SENP counter-screen. shares compounds with SENP7 inh. 6,200 compounds, 39% hits. inhibition, % at 12.5 µM. AID 488919. Pre-incubated SENP8/Z-RLRGG-aminoluciferin, luciferase luminescence interference;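 active means mean inhibition above about 50% when retested at one dose, limit read from the data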;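 further: plate controls were DMSO wells with completed reaction for no effect and substrate without enzyme for full effect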
The depositor's hits bear a star; / = no result shown.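 How the source made its calls, unless noted: active means mean inhibition above about 50% in the one-dose retest (limit read from the data); inactive means the rest.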

SMILES	SENP7 inh	SENP8 block-1	SENP8 block-2	SENP6 inh	SENP1 inh	SENP8 conf	SENP6 conf	SENP7 conf	Casp3 SENP sel	Luc interf
CCc1cccc(CC)c1C(OC(C)=O)c1cccnc1 (stereo unspecified)	-3	15	55*	-25	1	8	10	18	10	6
CCO/C=C1/C(=O)N(c2ccc(OC)cc2)C(=O)c2ccccc21	26	-351	6	63*	-59	26	70*	36	25	-2
Cc1ccc(-c2cc3c(N=O)c4ccccc4c-3n[nH]2)cc1	101*	0	23	100*	-1	39	30	21	55*	8
COc1ccc(-c2csc(Nc3cccc(C)n3)n2)cc1C	/	17	/	/	3	/	/	/	/	/
Cc1ccc2c(c1)COc1c3ccc(C(=O)N4CCCCC4)cc3nn1-2	80*	-33	81*	84*	3	45	87*	96*	86*	18
COc1ccc(-c2nc(C#N)c(NCc3ccc(C)cc3)o2)cc1OC	0	-473	-3	-24	0	/	/	/	/	/
CCOc1cc2c(C#N)c(N3CCOCC3)nc(N)c2c(N)n1	28	-411	4	13	-23	/	/	/	/	/
Cc1nc(-c2cc(-c3ccc(Cl)cc3)no2)cs1	92*	17	68*	76*	-1	23	30	16	24	1
Cc1cccc2cc(/C=N/Nc3ccc(C(=O)O)cc3)c(Cl)nc12	5	-32	77*	83*	-36	88*	90*	89*	72*	21
Nc1n[nH]c(N)c1N=Nc1ccccc1	4	27	-2	-5	2	/	/	/	/	/
Cc1ccc(/C=C/C(=O)c2ccc(C)cc2)cc1	-12	12	-2	52*	3	2	-9	-23	-7	4
N#C/C(=C(/O)C(Cl)(Cl)Cl)c1nc2ccccc2[nH]1	75*	29	87*	96*	-9	90*	90*	100*	91*	55*
O=c1[nH]ncc(N/N=C\c2ccc(O)cc2O)c1Cl	65*	-161	63*	69*	1	66*	64*	87*	81*	62*
Cc1ccc(-c2nc(-c3nccc4ccccc34)oc2-c2ccccc2)cc1	81*	-309	48	69*	-136	48	50*	84*	84*	72*
COc1ccc(-c2cn3cc(C)ccc3n2)cc1F	78*	-408	69*	77*	1	11	74*	90*	80*	32
Cc1ccc(C=C2SC(=S)N(CCCC(=O)Nc3cccc(C(=O)O)c3)C2=O)cc1	/	26	/	/	3	/	/	/	/	/
CC(=O)c1sc(NC(=O)c2ccccc2C)nc1C	82*	6	67*	79*	2	40	67*	93*	90*	52*
O=C1CN(CC(=O)NC2CCCc3ccccc32)CCN1 (stereo unspecified)	-1	16	6	6	2	/	/	/	/	/
CCOc1ccc(/C=C/C(=O)CCC(=O)O)cc1	63*	6	41	70*	0	66*	53*	84*	0	72*
CCn1c(O)c(N=Nc2ccc3ccccc3n2)c2ccccc21	97*	39	94*	95*	12	18	23	98*	30	6
O=C(Nc1ccc2c(c1)CCC2)Nc1ccccc1Cl	94*	1	91*	95*	0	42	93*	72*	81*	17
